# Data from ChEMBL document CHEMBL1138152, “Design and synthesis of novel hydrazide-linked bifunctional peptides as delta/mu opioid receptor agonists and CCK-1/CCK-2 receptor antagonists” (J Med Chem, 2006).
# What was measured:
# [1] = target: T1, Delta-type opioid receptor (Homo sapiens, UniProt P41143); assay: Displacement of [3H]DPDPE from human delta opioid receptor expressed in HN9.10 cells; type: cell-based
# Procedure, shortened: (§1)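 Membranes (50 µg) from HN9.10 neuroblastoma cells stably expressing rat MOR or human DOR. Buffer was 50 mM Tris pH 7.4 with bacitracin, bestatin, captopril, PMSF and 1 mg/mL BSA. Radioligand was [3H]DAMGO (MOR) or [3H]DPDPE (DOR), each 1.0 nM, with 10 test concentrations. Incubated 3 h at 25 °C, in duplicate. Nonspecific binding with 10 µM naloxone. Filtration, then scintillation counting.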
# [2] = target: T2, Mu-type opioid receptor (Rattus norvegicus, UniProt P33535); assay: Displacement of [3H]DAMGO from rat mu opioid receptor expressed in HN9.10 cells; type: cell-based; procedure, shortened: as §1
# [3] = target: T3, Cholecystokinin receptor type A (Homo sapiens, UniProt P32238); assay: Displacement of [125I]CCK8 from human CCK1 receptor expressed in HEK293 cells; type: cell-based
# T3 sequence (P32238 whole entry): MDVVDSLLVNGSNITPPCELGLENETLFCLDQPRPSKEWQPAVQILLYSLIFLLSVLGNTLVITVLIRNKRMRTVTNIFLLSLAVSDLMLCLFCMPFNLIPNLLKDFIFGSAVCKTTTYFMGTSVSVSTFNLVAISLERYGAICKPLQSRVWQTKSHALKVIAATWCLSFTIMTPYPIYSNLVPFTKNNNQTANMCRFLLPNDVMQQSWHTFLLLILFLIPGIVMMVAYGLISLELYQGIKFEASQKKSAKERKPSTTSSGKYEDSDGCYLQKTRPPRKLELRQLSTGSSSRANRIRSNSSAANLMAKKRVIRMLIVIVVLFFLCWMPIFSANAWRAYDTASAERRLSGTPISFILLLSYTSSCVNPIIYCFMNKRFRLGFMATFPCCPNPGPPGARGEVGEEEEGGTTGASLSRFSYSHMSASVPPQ
# [4] = target: Delta-type opioid receptor (Mus musculus, UniProt P32300); assay: Agonist activity at delta opioid receptor by inhibition of muscle contraction in electrically stimulated isolated mouse vas deferens; type: functional, tissue-based
# Procedure, shortened: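 Male ICR mouse vasa deferentia in 20-mL baths, 0.5 g tension, oxygenated Mg-free Krebs at 37 °C; field stimulation 0.1 Hz, 2.0 ms single pulses, supramaximal voltage. Tissue integrity checked with DPDPE (10 nM). Compound added cumulatively until maximal inhibition. Inhibition taken as mean contraction height for 1 min before dosing versus height 3 min after. IC50 from Hill-equation fit by nonlinear least squares.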
# [5] = target: T2, Mu-type opioid receptor; assay: (§2) Inhibition of [35S]GTP-gamma-S binding to rat mu opioid receptor expressed in CHO cells; type: functional, cell-based
# Procedure, shortened: (§3)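 CHO-expressed receptor membranes (10 µg) in 50 mM HEPES pH 7.4 with EDTA, 5 mM MgCl2, 30 µM GDP, DTT, 100 mM NaCl, PMSF, BSA and 0.1 nM [35S]GTPγS. Test drug at various concentrations, duplicate or triplicate, 90 min at 30 °C. Nonspecific binding with 10 µM GTPγS.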
# [6] = target: T4, Gastrin/cholecystokinin type B receptor (Homo sapiens, UniProt P32239); assay: Displacement of [125I]CCK8 from human CCK2 receptor expressed in HEK293 cells; type: cell-based
# T4 sequence (P32239 whole entry): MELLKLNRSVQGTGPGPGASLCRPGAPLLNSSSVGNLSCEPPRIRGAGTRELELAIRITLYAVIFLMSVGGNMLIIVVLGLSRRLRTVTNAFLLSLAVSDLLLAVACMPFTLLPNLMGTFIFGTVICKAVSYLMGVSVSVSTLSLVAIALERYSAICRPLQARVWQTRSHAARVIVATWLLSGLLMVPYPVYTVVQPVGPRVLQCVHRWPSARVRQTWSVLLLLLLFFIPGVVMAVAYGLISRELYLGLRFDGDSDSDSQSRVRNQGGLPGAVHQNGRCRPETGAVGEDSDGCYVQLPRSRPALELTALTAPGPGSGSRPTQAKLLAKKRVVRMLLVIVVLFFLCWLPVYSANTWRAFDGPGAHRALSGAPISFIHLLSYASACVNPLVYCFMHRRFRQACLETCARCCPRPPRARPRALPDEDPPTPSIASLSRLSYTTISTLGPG
# [7] = target: T1, Delta-type opioid receptor; assay: Inhibition of [35S]GTP-gamma-S binding to human delta opioid receptor expressed in CHO cells; type: functional, cell-based; procedure, shortened: as §3
# [8] = target: Mu-type opioid receptor (Cavia porcellus, UniProt P97266); assay: Agonist activity at mu opioid receptor by inhibition of muscle contraction in electrically stimulated isolated guinea pig ileum; type: functional, tissue-based
# Procedure, shortened: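 Longitudinal muscle–myenteric plexus strips from male Hartley guinea pig ileum, 1 g tension, oxygenated Krebs at 37 °C, 15 min equilibration. Stimulated at 0.1 Hz, 0.4 ms, supramaximal voltage. Integrity checked with PL-017 (10 nM). Compound added until maximal inhibition. Inhibition taken as contraction height 1 min before versus 3 min after dosing. IC50 from Hill-equation fit.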
# [9] = target: T5, Cholecystokinin receptor (Homo sapiens) (UniProt P32239+P32238); assay: Antagonist activity at CCK receptor by inhibition of CCK8-induced muscle contraction in unstimulated GPI/LMMP; type: functional; details: Cavia porcellus; target entry is the homologue from another species
# Procedure, shortened: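 Male Hartley guinea pig ileum LMMP strips, 1 g tension, oxygenated Krebs bicarbonate buffer, 37 °C; 67 mM KCl sets maximal contractility. Initial noncumulative CCK-8 dose-response curve built. Test compound added without electrical stimulation; 3 min later the CCK-8 curve was rebuilt at an antagonist dose giving about a 3-fold rightward shift. Ke is the antagonist concentration halving CCK-8 activity.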
# [10] = target: Mu-type opioid receptor (Rattus norvegicus) (UniProt P33535); assay: as §2; type: functional, cell-based; procedure, shortened: as §3
# [11] = target: T5, Cholecystokinin receptor (Homo sapiens); assay: Agonist activity at CCK receptor of guinea pig ileum at 1 uM; type: functional, tissue-based; details: Cavia porcellus, target entry is the homologue from another species
# Procedure, shortened: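 Guinea pig ileum LMMP strips (male Hartley), 20-mL baths, 1 g tension, oxygenated Krebs bicarbonate buffer, 37 °C. Tissue first challenged with 67 mM KCl to set maximal contraction. Test compound added to the bath; agonist activity taken as contraction height as a percentage of the maximal KCl contraction (A50).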
# T2 sequence (P33535 whole entry): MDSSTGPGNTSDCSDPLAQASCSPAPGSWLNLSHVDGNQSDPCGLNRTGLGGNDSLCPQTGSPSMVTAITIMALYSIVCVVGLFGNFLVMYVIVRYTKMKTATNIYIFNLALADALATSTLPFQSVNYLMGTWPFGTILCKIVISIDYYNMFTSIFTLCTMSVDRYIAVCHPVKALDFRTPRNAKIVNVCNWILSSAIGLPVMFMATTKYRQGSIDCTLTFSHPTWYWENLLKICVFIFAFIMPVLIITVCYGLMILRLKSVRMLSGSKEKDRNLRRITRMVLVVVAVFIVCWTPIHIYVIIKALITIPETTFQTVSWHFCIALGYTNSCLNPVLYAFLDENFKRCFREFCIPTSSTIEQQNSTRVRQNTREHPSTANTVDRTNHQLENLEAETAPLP
# Delta-type opioid receptor (Mus musculus, UniProt P32300), sequence (P32300 whole entry): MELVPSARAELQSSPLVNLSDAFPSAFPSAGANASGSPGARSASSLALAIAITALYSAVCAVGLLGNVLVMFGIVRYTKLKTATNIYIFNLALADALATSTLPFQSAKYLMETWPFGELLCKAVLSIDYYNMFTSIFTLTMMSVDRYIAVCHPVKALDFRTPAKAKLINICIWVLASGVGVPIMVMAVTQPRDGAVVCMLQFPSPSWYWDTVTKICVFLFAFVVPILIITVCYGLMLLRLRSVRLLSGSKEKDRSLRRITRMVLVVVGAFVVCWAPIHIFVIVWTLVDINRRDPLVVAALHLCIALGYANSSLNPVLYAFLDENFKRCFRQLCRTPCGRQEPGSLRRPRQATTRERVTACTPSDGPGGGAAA
# T1 sequence (P41143 whole entry): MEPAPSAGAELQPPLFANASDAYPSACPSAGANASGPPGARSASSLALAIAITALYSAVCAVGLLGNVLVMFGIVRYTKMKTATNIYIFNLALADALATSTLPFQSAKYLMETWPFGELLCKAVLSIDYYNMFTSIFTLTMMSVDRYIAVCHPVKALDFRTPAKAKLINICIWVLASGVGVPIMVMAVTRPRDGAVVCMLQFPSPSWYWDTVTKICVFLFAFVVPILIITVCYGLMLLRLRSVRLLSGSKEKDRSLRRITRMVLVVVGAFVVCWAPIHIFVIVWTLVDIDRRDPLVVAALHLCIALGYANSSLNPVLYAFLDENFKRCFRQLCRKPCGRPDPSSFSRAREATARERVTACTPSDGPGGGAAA
# Mu-type opioid receptor (Cavia porcellus, UniProt P97266), sequence (P97266 whole entry): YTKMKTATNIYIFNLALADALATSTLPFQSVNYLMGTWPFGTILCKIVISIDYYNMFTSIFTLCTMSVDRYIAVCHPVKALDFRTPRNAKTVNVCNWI
# Mu-type opioid receptor (Rattus norvegicus), sequence (P33535 whole entry): as the sequence (P33535 whole entry) above
Structure (SMILES),IC50 [1] [nM],Ki [1] [nM],IC50 [2] [nM],Ki [2] [nM],IC50 [3] [nM],Ki [3] [nM],IC50 [4] [nM],EC50 ([5]; read-out: EC50) [nM],IC50 [6] [nM],Ki [6] [nM],EC50 [7] [nM],IC50 [8] [nM],EC50 ([5]; read-out: Log EC50 (converted)) [nM],Ke [9] [nM],Emax [10] [%],Activity [11] [%],Emax [7] [%]
CCCC[C@@H](C(=O)N[C@@H](CC(=O)O)C(=O)N[C@@H](Cc1ccccc1)C(=O)NNC(=O)[C@H](Cc1ccccc1)NC(=O)CNC(=O)[C@@H](C)NC(=O)[C@@H](N)Cc1ccc(O)cc1)N(C)C(=O)[C@@H](Cc1c[nH]c2ccccc12)NC(=O)OC(C)(C)C,2,0.82,47.9,20,1910,1900,42,0.64,1550,1500,26,–,–,–,–,–,–
CCCC[C@H](NC(=O)[C@H](N)Cc1c[nH]c2ccccc12)C(=O)N[C@@H](CC(=O)O)C(=O)N[C@@H](Cc1ccccc1)C(=O)NNC(=O)[C@H](Cc1ccccc1)NC(=O)CNC(=O)[C@@H](C)NC(=O)[C@@H](N)Cc1ccc(O)cc1,3.24,1.4,1.2,0.51,10200,10000,26,9.6,9330,9300,9.4,81,9.77,–,–,–,–
CCCC[C@H](NC(=O)[C@@H](Cc1c[nH]c2ccccc12)NC(=O)OC(C)(C)C)C(=O)N[C@@H](CC(=O)O)C(=O)N[C@@H](Cc1ccccc1)C(=O)NNC(=O)[C@H](Cc1ccccc1)NC(=O)CNC(=O)[C@@H](C)NC(=O)[C@@H](N)Cc1ccc(O)cc1,93.3,45,64.6,31,35500,> 10000,24,210,10000,> 10000,74,460,–,–,–,–,–
CCCC[C@H](NC(=O)[C@@H](Cc1c[nH]c2ccccc12)NC(=O)OC12CC3CC(CC(C3)C1)C2)C(=O)N[C@@H](CC(=O)O)C(=O)N[C@@H](Cc1ccccc1)C(=O)NNC(=O)[C@H](Cc1ccccc1)NC(=O)CNC(=O)[C@@H](C)NC(=O)[C@@H](N)Cc1ccc(O)cc1,0.417,0.23,195,88,851,840,38,10,562,560,27,640,–,–,–,–,–
CCCC[C@H](NC(=O)[C@H](CC(=O)O)NC(=O)[C@H](Cc1ccccc1)NN[C@@H](Cc1ccccc1)C(=O)NCC(=O)N[C@H](C)C(=O)N[C@@H](Cc1ccc(O)cc1)C(=O)O)C(=O)N[C@@H](Cc1cn(C(=O)OC(C)(C)C)c2ccccc12)C(=O)O,–,–,–,–,–,–,–,–,–,–,–,–,–,14,83,0,54
CCCC[C@H](NC(=O)[C@H](Cc1c[nH]c2ccccc12)NC(=O)OC(C)(C)C)C(=O)N[C@@H](CC(=O)O)C(=O)N[C@@H](Cc1ccccc1)C(=O)NNC(=O)[C@H](Cc1ccccc1)NC(=O)CNC(=O)[C@@H](C)NC(=O)[C@@H](N)Cc1ccc(O)cc1,138,59,55,24,4070,4100,230,9.5,3980,3800,27,55,–,–,–,–,–
